# The source made the active and inactive calls. The rule behind the calls is not given here.
# What was measured:
# [1] = system: Huh-7; experiment: Cytotoxicity against human Huh-7 cells infected with Dengue virus serotype 2 assessed as reduction in cell viability by celltiter-blue assay; format: toxicity, cell-based
# Summary of the method: (§1)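 CellTiter-Blue viability in HeLa reporter cells or Huh-7 cells, on plates run in parallel with the reporter or titer-reduction assay under the same treatment; each concentration in triplicate.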
# [2] = system: dengue virus type 2; experiment: Antiviral activity against Dengue virus serotype 2 infected in Huh-7 cells assessed as reduction in virus titer at 12.5 uM incubated for 48 hrs followed by infection of Vero E6 cells with supernatant and measured after 7 days by crystal violet staining based analysis relative to control; format: functional; parameters: scale not given: the % may be the effect or the level left; conditions: time 9 day
# Summary of the method: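 Huh-7 cells (1×10^4/well, overnight) infected with DENV-2 at MOI 1 for 2 h, medium changed, compound added; 48 h, triplicate supernatants pooled. Titer by plaque assay: Vero E6 infected 1 h with 10^-1 to 10^-6 dilutions, plaque medium 7 days, formaldehyde-fixed, crystal violet stained, plaques counted.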
# [3] = biological target: Replicase polyprotein 1ab (Severe acute respiratory syndrome coronavirus 2) (UniProt P0DTD1); experiment: Reversible inhibition of C-terminal His tagged SARS CoV-2 main protease transfected in Escherichia coli BL21 (DE3) at 100 uM preincubated for 2 hrs followed by dilution to 3 uM and substrate addition measured after 15 mins by fluorimetric assay; conditions: time 135.0 min
# [4] = system: HeLa; experiment: Cytotoxicity against human HeLa cells expressing luciferase-based DENV-2 protease reporter system assessed as reduction in cell viability by celltiter-blue assay; format: toxicity; summary of the method: as §1
# [5] = biological target: Replicase polyprotein 1ab (Severe acute respiratory syndrome coronavirus 2) (UniProt P0DTD1); experiment: Inhibition of C-terminal His tagged SARS CoV-2 main protease transfected in Escherichia coli BL21 (DE3) at 50 uM incubated in presence of DTT
# Summary of the method: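 Mpro fluorogenic inhibition assay repeated with 1 mM DTT added to the assay buffer.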
# [6] = biological target: Replicase polyprotein 1ab (Severe acute respiratory syndrome coronavirus 2) (UniProt P0DTD1); experiment: Inhibition of C-terminal His tagged SARS CoV-2 main protease transfected in Escherichia coli BL21 (DE3) using 2-Abz-Ser-AlaVal-Leu-Gln-Ser-Gly-Tyr(3-NO2)-Arg-OH as substrate at 50 uM preincubated for 15 mins followed by substrate addition and measured after 15 mins by FRET assay relative to control; conditions: time 30.0 min
# [7] = biological target: T1, Replicase polyprotein 1ab (Severe acute respiratory syndrome coronavirus 2, UniProt P0DTD1); experiment: (§2) Inhibition of C-terminal His tagged SARS CoV-2 main protease transfected in Escherichia coli BL21 (DE3) using 2-Abz-Ser-AlaVal-Leu-Gln-Ser-Gly-Tyr(3-NO2)-Arg-OH as substrate preincubated for 15 mins followed by substrate addition and measured after 15 mins by FRET assay
# [8] = biological target: Replicase polyprotein 1ab (Severe acute respiratory syndrome coronavirus 2) (UniProt P0DTD1); experiment: as §2, with “Potency index, ratio of boceprevir IC50 to test compound IC50 for inhibition” for “Inhibition”; conditions: time 30.0 min
# [9] = biological target: Genome polyprotein (dengue virus type 2) (UniProt P29990); experiment: Inhibition of full length DENV2 NS2B-NS3 protease in human HeLa cells expressing luciferase reporter gene at 12.5 uM incubated for 24 hrs by luminescence analysis relative to control; format: cell-based
# Summary of the method: (§3)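 Stable DENV2pro reporter HeLa cells seeded at 2×10^4 per well and dosed immediately; 24 h at 37 °C, lysed 15 min, coelenterazine (2.75 μM in PBS) injected, luminescence read 5 s. Triplicates; % inhibition vs untreated cells; EC50 by 4-parameter fit with cell-free background subtraction.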
# [10] = biological target: Replicase polyprotein 1ab (Severe acute respiratory syndrome coronavirus 2) (UniProt P0DTD1); experiment: […] inhibition of C-terminal His tagged SARS CoV-2 main protease transfected in Escherichia coli BL21 (DE3) assessed as decrease in Vmax with constant Km using varying concentrations of 2-Abz-Ser-AlaVal-Leu-Gln-Ser-Gly-Tyr(3-NO2)-Arg-OH as substrate by Michaelis-Menten analysis
# [11] = biological target: T1, Replicase polyprotein 1ab; experiment: Chemical stability of the compound in SARS-CoV-2 main protease assay buffer assessed as SARS-CoV-2 main protease-mediated amide bond cleavage at 100 uM measured after 8 hrs by HPLC based UV-Vis analysis; format: ADME; conditions: severe acute respiratory syndrome coronavirus 2, buffer
# Summary of the method: (§4)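 Compound incubated with isolated protease (SARS-CoV-2 Mpro or DENV-2 protease) in that enzyme's assay buffer for 8 h; remaining compound quantified by HPLC with UV/Vis detection (peak AUC).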
# [12] = biological target: T1, Replicase polyprotein 1ab; experiment: Inhibition of C-terminal His tagged SARS CoV-2 main protease transfected in Escherichia coli BL21 (DE3) assessed as inhibition constant by Michaelis-Menten analysis
# [13] = Permeability of compound in PBS at pH 7.4 measured after 5 hrs by HPLC-UV based PAMPA assay; format: ADME; conditions: pH 7.4, 5 h
# [14] = system: HeLa; experiment: Cytotoxicity against human HeLa cells expressing renilla luciferase reporter construct assessed as reduction in cell viability at 12.5 uM by luciferase based analysis; format: toxicity
# [15] = biological target: T2, Genome polyprotein (dengue virus type 2, UniProt P29990); experiment: Inhibition of full length DENV2 NS2B-NS3 protease in human HeLa cells expressing luciferase reporter gene incubated for 24 hrs by luminescence analysis; format: cell-based; summary of the method: as §3
# [16] = biological target: T2, Genome polyprotein; experiment: Chemical stability of the compound in DENV2 NS2B-NS3 protease assay buffer assessed as DENV2 NS2B-NS3 protease-mediated amide bond cleavage by measuring reduction in AUC at 100 uM measured after 8 hrs by HPLC analysis; format: ADME; conditions: dengue virus type 2, buffer; summary of the method: as §4
# [17] = biological target: Trypsin (Homo sapiens, UniProt P07477+P07478+P35030); experiment: Inhibition of trypsin (unknown origin) using Boc-Val-Pro-Arg-AMC as substrate assessed as enzymatic cleavage preincubated for 15 mins followed by substrate addition and measured after 15 mins by Continuous fluorimetric assay; format: protein assay
SMILES,Activity [1],Activity [2],inhibition [3],CC50 [4],inhibition [5],inhibition [6],IC50 [7],Ratio IC50 [8],inhibition [9],inhibition [10],Stability [11],Ki [12],permeability [13],Activity [14],EC50 [15],Stability [16],IC50 [17]
O=C(Nc1ccc2c(c1)B(O)OC2)c1cccc(OCc2ccccc2)c1,Non-Toxic,67.4%,Active,55.2 µM,Active,99.6%,6.1 µM,3,81.2%,Active,Stable,6.2 µM,Permeable,Non-Toxic,2.4 µM,Stable,
N=C(N)Nc1ccc(C(=O)Nc2ccc3c(c2)B(O)OC3)cc1,,,,> 200 µM,Active,87.4%,13.9 µM,,23%,,Stable,,,Non-Toxic,,,61.4 µM

# From ChEMBL document CHEMBL5113504, “Discovery of potent benzoxaborole inhibitors against SARS-CoV-2 main and dengue virus proteases” (Eur J Med Chem, 2022)
